Assay outcomes deposited in PubChem by Johns Hopkins Ion Channel Center.
TRPC6 activator = mouse TRPC6 channel activators, primary screen, cell-based, HEK293, membrane potential dye; HEK293-TRPC6 membrane potential dye fluorescence; stronger effect = higher value; B-score at 10 µM; 310,000 compounds, 0.13% hits; AID 2550, 2010;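 active = B-score of the integrated fluorescence ratio above library mean plus 3 SD, and starting fluorescence ratio within library mean plus 5 SD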;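 also: higher score means more depolarization so channel activation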
TRPC4 inh = inhibitors of mouse TRPC4 channel, primary screen, Fluo4 calcium, HEK293 TRPC4beta/mu-opioid cells | DAMGO-evoked Fluo4 calcium flux; stronger effect = lower value | B-score at 10 µM | 300,000 compounds, 0.39% hits | AID 2247, 2010;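 active = B-score over 3 SD under the library average, no early fluorescence shift, positive overall ratio signal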
Target sequence (Q9QUQ5 whole entry, looked up): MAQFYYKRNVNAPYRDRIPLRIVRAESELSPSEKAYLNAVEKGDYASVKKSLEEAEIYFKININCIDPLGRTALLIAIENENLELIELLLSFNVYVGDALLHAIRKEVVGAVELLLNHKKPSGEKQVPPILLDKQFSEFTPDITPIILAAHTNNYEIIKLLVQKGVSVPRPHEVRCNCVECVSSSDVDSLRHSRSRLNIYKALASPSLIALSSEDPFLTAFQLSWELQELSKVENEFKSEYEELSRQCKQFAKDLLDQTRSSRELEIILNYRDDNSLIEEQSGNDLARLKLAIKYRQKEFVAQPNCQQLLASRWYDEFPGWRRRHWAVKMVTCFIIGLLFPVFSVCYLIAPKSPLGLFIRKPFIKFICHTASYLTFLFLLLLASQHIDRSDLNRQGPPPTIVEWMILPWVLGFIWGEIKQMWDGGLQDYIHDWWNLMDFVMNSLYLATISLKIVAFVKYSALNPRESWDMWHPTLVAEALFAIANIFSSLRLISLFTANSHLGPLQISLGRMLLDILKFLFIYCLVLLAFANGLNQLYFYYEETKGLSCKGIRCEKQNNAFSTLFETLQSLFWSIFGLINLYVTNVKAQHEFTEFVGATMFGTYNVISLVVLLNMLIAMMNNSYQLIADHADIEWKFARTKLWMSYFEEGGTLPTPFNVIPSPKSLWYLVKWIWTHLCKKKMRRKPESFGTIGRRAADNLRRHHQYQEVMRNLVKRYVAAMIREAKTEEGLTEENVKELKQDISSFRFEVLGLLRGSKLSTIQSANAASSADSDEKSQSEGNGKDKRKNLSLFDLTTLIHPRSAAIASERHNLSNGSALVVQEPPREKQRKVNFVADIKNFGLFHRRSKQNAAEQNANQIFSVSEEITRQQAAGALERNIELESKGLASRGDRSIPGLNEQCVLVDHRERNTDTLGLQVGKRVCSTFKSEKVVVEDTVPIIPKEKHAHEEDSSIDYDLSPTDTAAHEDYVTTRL
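Test system – stable TRPC4beta/mu-opioid receptor HEK293 cells · Probe or stimulus – DAMGO, a submaximal dose followed by a maximal one · Dosing – one concentration per compound · Signal – Fluo4 calcium fluorescence by kinetic imaging, 5 s 1 Hz baseline · Evaluation – per-well B score of integrated baseline-normalized Fluo4 ratio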
TRPC6 inh = mouse TRPC6 channel inhibitors, primary screen, cell-based, HEK293, membrane potential dye | B-score at 10 µM | Short transient receptor potential channel 6 (Mus musculus), Q61143 | ACh-evoked depolarization; stronger effect = lower value | 310,000 compounds, 1.1% hits;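 active = B-score under library mean minus 3 SD, initial fluorescence not abnormally high, positive integrated signal ratio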;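 also: B-score derived from integrated fluorescence ratio over the kinetic read; more negative B-score means stronger inhibition of depolarization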
TRPC4 PAM = positive allosteric modulators of TRPC4, primary screen, cell-based, mouse TRPC4beta, HEK293 mu-opioid, Fluo-4 calcium; Short transient receptor potential channel 4 (Mus musculus), Q9QUQ5; DAMGO EC20, Fluo-4 Ca2+ flux; stronger effect = higher value; B-score at 10 µM; 310,000 compounds, 0.42% hits; AID 2227, 2009;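 active = B-score of calcium response area above 5 SD of library B-scores, with initial fluorescence ratio within 5 SD of library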;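 also: B-score of integrated fluorescence ratio over time as area under calcium response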
TRPC4 agonist = activators of mouse TRPC4 channel, primary screen, Fluo4 calcium, HEK293 TRPC4beta/mu-opioid cells | AID 2237, 2010 | Short transient receptor potential channel 4 (Mus musculus), Q9QUQ5 | Fluo4 calcium fluorescence; stronger effect = higher value | 310,000 compounds, 0.49% hits | B-score at 10 µM;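 active = B-score above 5 SD of library B-scores, and initial fluorescence ratio not above library mean plus 5 SD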;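 also: positive B-score marks a calcium rise read as TRPC4 activation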
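Material: HEK293 stable line with TRPC4beta plus mu-opioid receptor; technique: Fluo4 calcium-sensitive dye fluorescence, kinetic, 1 Hz baseline; timing: Fluo4 dye loading 45 min at room temperature, 110 s recording; controls: assay buffer as low control, maximal DAMGO as high control; read-out: integrated baseline-normalised fluorescence ratio, converted to per-well B score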
TRPC4 sel inh 2 = mouse TRPC4 off-target activity of TRPC6 inhibitors, second screen; shares compounds with TRPC6 inh; HEK293 TRPC4/MOR, membrane potential dye fluorescence; channel activated by saturating DAMGO dose; inhibition, % at 10 µM; 920 compounds, 42% hits;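 active = compounds whose fluorescence signal differed from control wells by over 3 SD, either direction, in both duplicate plates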
TRPC4 spec = mouse TRPC4 modulation by TRPC6 hits, confirmation, selectivity assay for TRPC6 inhibitor project, cell-based, HEK293 TRPC4/mu-opioid, membrane potential dye; membrane potential fluorescence; shares compounds with TRPC6 inh; activity change, negative = inhibition, % at 10 µM; 920 compounds, 61% hits;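 active = rise or fall in signal beyond 3 SD of buffer-only wells in both replicate plates, either sign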;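 also: integrated kinetic ratio of fluorescence range over baseline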
HEK293 MPD ctr 2-1 = nonspecific membrane potential effects, parental HEK293, confirmation, counter-screen for TRPC6 inhibitor project, cell-based, second counter screen. shares compounds with TRPC6 inh. parental HEK293 membrane potential dye fluorescence; maximal acetylcholine challenge after compound addition. signal change vs control, % at 10 µM. 920 compounds, 31% hits;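 active = membrane potential signal moving either way by over 3 SD of the maximum-effect control, in both duplicate plates, meaning non-specific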
HEK293 MPD ctr-1 = membrane potential modulation in parental HEK293, confirmation, counter-screen for TRPC6 inhibitor project, cell-based. shares compounds with TRPC6 inh. parental HEK293 membrane potential dye fluorescence. AID 2780, 2010. 920 compounds, 60% hits. membrane potential signal change, % at 10 µM;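 active = membrane potential signal shifting up or down by more than 3 SD of buffer-only wells, on both duplicate plates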
HEK293 MPD ctr-2 = parental HEK293 membrane potential modulation, confirmation, counter-screen for TRPC6 modulator project, cell-based; shares compounds with TRPC6 inh; membrane potential dye fluorescence; membrane potential signal change, % at 10 µM; 2,400 compounds, 51% hits;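 active = membrane potential signal moves up or down beyond 5 SD from buffer-only wells, on both duplicate plates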
HEK293 MPD ctr 2-2 = second counter-screen for TRPC6 modulators: effect in parental HEK293 cells; AID 488926; shares compounds with TRPC6 inh; inhibition, % at 10 µM; 2,400 compounds, 14% hits; membrane potential dye fluorescence; after compound, maximal acetylcholine stimulation;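 active = membrane potential signal drops by more than 5 SD from the mean control signal, in both duplicate plates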;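 also: plate controls were acetylcholine ECmax control wells for no effect and buffer only wells for full effect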
TRPC4/MOR mod = TRPC4 modulation by TRPC6 hit compounds, confirmation, selectivity assay for TRPC6 modulator project, cell-based, HEK293 TRPC4/mu-opioid, membrane potential dye, mouse. shares compounds with TRPC6 inh. membrane potential fluorescence. percent change from control (negative = decrease, positive = increase), % at 10 µM. 2,400 compounds, 69% hits;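 active = membrane potential signal moved up or down beyond 5 SD of buffer control wells, in both duplicate plates, actives on both sides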;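 also: plate controls were assay buffer wells for no effect and DAMGO maximal-effect wells for full effect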
TRPC4 ctr inh 2 = second selectivity test of TRPC6 modulators against mouse TRPC4. AID 488928. inhibition, % at 10 µM. HEK293 TRPC4/mu-opioid, membrane potential dye fluorescence; stimulated with maximal-effect DAMGO. 2,400 compounds, 55% hits. shares compounds with TRPC6 inh;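 active = drop in membrane potential signal beyond 5 SD of the control wells in both duplicate plates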;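 also: TRPC4 counter screen for TRPC6 hits run under conditions tuned for TRPC6 not TRPC4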
TRPC6 inh conf = mouse TRPC6 channel inhibitors, confirmation, HEK293 cells, membrane potential dye, duplicate; ACh-evoked depolarization; shares compounds with TRPC6 inh; inhibition, % at 10 µM; AID 488960, 2010; 3,300 compounds, 43% hits;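 active = fluorescence ratio falls more than 5 SD below the full-stimulation control mean, in both duplicate runs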;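 also: integrated fluorescence ratio of peak minus minimum over baseline after agonist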
TRPC6 act confirm = mouse TRPC6 channel activators, confirmation, HEK293 cells, membrane potential dye, duplicate; activation, % at 10 µM; HEK293-TRPC6 membrane potential dye fluorescence, FDSS; 2,800 compounds, 11% hits; shares compounds with TRPC6 inh;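 active = ratio signal rise beyond 5 SD above unstimulated control wells' mean, seen in both duplicate runs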;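 also: plate controls were buffer EC0 wells for no effect and acetylcholine ECmax response for full effect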
* hit, by the source's call; i = inactive; / = no result given. This is a sample that favours compounds with a hit; in the whole collection about 2.3% have one here.

SMILES | TRPC6 activator | TRPC4 inh | TRPC6 inh | TRPC4 PAM | TRPC4 agonist | HEK293 MPD ctr-2 | HEK293 MPD ctr 2-2 | TRPC4/MOR mod | TRPC4 ctr inh 2 | TRPC6 inh conf | TRPC6 act confirm | others
C=CCN(c1ccccc1)S(=O)(=O)c1ccc(Cl)c(C(=O)OCC(=O)N(C)C2CCS(=O)(=O)C2)c1 (stereo unspecified) | i | i | i | i | i | / | / | / | / | / | /
CCOC(=O)N1CCN(S(=O)(=O)c2ccc(OCC)cc2)CC1 | i | i | -6.2* | i | i | i | i | 31%* | i | i | /
Cc1cnc(C(=O)Nc2ccccc2-c2nnn(CC(=O)NC3CCCC3)n2)cn1 | i | i | i | i | i | / | / | / | / | / | /
COc1ccc(C(=O)NNC(=S)NC(=O)c2cccnc2)cc1 | i | i | i | i | i | / | / | / | / | / | /
CCCS(=O)(=O)N1CCCC(C(=O)NCCCN(C)c2ccccc2)C1 (stereo unspecified) | i | / | i | i | i | / | / | / | / | / | /
CC(=O)c1ccc(OCCCC(=O)N2CCN(S(=O)(=O)c3ccc(C(C)C)cc3)CC2)cc1 | i | i | -9.2* | i | i | / | / | / | / | i | / | TRPC4 sel inh 2=i;TRPC4 spec=-0.4%*;HEK293 MPD ctr 2-1=i;HEK293 MPD ctr-1=1.7%*
N=c1c(C(=O)NCCN2CCOCC2)cc2c(=O)n3ccccc3nc2n1Cc1ccc(F)cc1 | i | i | -7.7* | i | i | -74%* | 90%* | -17%* | 45%* | 56%* | i
COC(=O)CSc1nc(-c2ccc(F)cc2)cc(C(F)(F)F)n1 | i | i | i | i | i | / | / | / | / | / | /
O=C(CNc1ccc(Oc2ccccc2)cc1)N1CCOCC1 | i | i | -5.7* | i | i | i | i | i | i | i | i
O=C(NNC(=O)C1CC(=O)N(Cc2ccccc2)C1)c1ccc(Br)cc1 (stereo unspecified) | i | i | i | i | i | / | / | / | / | / | /
Cc1ccc(-c2n[nH]c(=S)nc2-c2ccc(C)cc2)cc1 | i | i | i | i | i | / | / | / | / | / | /
CC1CCN(CC(C)OC(=O)c2ccc3c(c2)OCCO3)CC1 (stereo unspecified) | i | i | -5.2* | i | i | 120%* | i | 15%* | i | i | /
Oc1c(/C=N/c2ccccn2)sc2ccccc12 | i | i | -9.1* | i | i | 170%* | i | 30%* | i | i | /
COc1cc(/C=C(\C#N)c2nc3ccccc3[nH]2)cc(OC)c1O | 14* | i | -5.3* | i | i | 612%* | i | 100%* | 58%* | i | i
CCc1nc2ccc(C)cc2c(C(=O)NC2CCCCC2C)c1C (stereo unspecified) | 14* | i | i | i | i | 426%* | i | 102%* | 31%* | i | 148%*
CCOC(=O)C1CCCN(C(=O)c2cc(CN3C(=O)c4ccccc4C3=O)ccc2OC)C1 (stereo unspecified) | i | i | i | i | i | / | / | / | / | / | /
Cc1ccc(SCC(=O)Nc2ccc(N3CCN(C)CC3)c(F)c2)c(C)c1 | i | i | -7.1* | i | i | / | / | / | / | i | i | TRPC4 sel inh 2=72%*;TRPC4 spec=-9.4%*;HEK293 MPD ctr 2-1=i;HEK293 MPD ctr-1=i
CC(C)OC(=O)/C(=C\c1cccc2ccccc12)NC(=O)c1ccccc1 | i | i | i | i | i | / | / | / | / | / | /
CCC(C)(C)c1ccc(OCCCC[n+]2ccc(C)cc2)c(C(C)(C)CC)c1 | i | i | -6.2* | i | i | i | i | -14%* | i | i | i
Cn1c(-c2ccc3c(c2)OCO3)cnc1NCc1ccccc1Cl | i | i | -5.3* | i | i | i | i | i | 68%* | i | i
Cc1nc(S/C(=C/c2ccc(-c3ccc(Cl)cc3)o2)C(=O)O)n[nH]1 | i | i | i | i | i | / | / | / | / | / | /
CN(C)c1ccc(-c2nc3cnccn3c2Nc2ccc3c(c2)OCCO3)cc1 | i | i | -5.3* | i | i | i | i | -11%* | 62%* | i | i
CCN(CC)CCCCN1c2ccccc2Sc2ccccc21 | i | i | -6.5* | i | i | i | i | i | 69%* | 48%* | i
Clc1ccc(/C=N/c2c(-c3ccc(Cl)cc3)nc3n2CCS3)cc1 | i | i | i | i | i | / | / | / | / | / | /
